In ChEMBL document CHEMBL4196116, “3-Aryl-1,2,4-oxadiazole Derivatives Active Against Human Rhinovirus” (ACS Med Chem Lett, 2018):

Tested on: not listed separately
Assay: Clearance in Sprague-Dawley rat at 5 mg/kg, iv by LC/MS/MS analysis
Assay type: ADME, organism-based
Conditions: in vivo
How it was run: (§1)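 Male Sprague–Dawley rats, n = 3, given 5 mg·kg–1 intravenously or 10 mg·kg–1 orally. Plasma deproteinized in acetonitrile and assayed by LC–MS/MS. Parameters derived from concentration–time data by noncompartmental analysis. Values reported as mean ± standard deviation.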

| Structure (SMILES) | clearance [mL/min/kg] |
| --- | --- |
| CNC(=O)c1cc(Oc2ccc(-c3noc(C(C)C)n3)c(C)c2)ccn1 | 2.63 |

Tested on: not listed separately
Assay: Metabolic stability in rat liver microsomes assessed as parent compound remaining at 1 uM after 30 mins in presence of NADPH by LC/MS/MS analysis
Assay type: ADME, microsome
Conditions: read-out: Stability
How it was run: (§2)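 Phase I metabolic stability in rat or human liver microsomes, reported as % parent remaining after 30 min. Buspirone serves as reference. Values are mean ± SD of at least three independent experiments.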

| Structure (SMILES) | remaining at 0.5 h, 1 µM [%] |
| --- | --- |
| CNC(=O)c1cc(Oc2ccc3c(C)c(C(=O)OC(C)C)sc3c2)ccn1 | 1 |
| CNC(=O)c1cc(Oc2c(C)cc(-c3noc(C(C)C)n3)cc2C)ccn1 | 37.1 |
| CNC(=O)c1cc(Oc2ccc(-c3noc(C(C)C)n3)cc2C)ccn1 | 35.1 |
| CNC(=O)c1cc(Oc2ccc(-c3noc(C(C)C)n3)c(C)c2)ccn1 | 59.6 |
| CNC(=O)c1cc(Oc2ccc3c(C)c(-c4noc(C(C)C)n4)sc3c2)ccn1 | 99.2 |
| O=C1CC2(CCCC2)CC(=O)N1CCCCN1CCN(c2ncccn2)CC1 [BUSPIRONE] | 0.1 |

Tested on: rhinovirus B14
Assay: Antiviral activity against Human rhinovirus B14 infected in human H1HeLa cells assessed as inhibition of viral replication after 3 days by MTT assay
Assay type: functional, organism-based
Conditions: Rhinovirus B, H1-HeLa, 72 h
How it was run: (§3)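 Anti-rhinovirus EC50 against hRV-B14, -A21 and -A71 determined in H1HeLa cells. Read-out is MTT cell viability. EC50 is the concentration that inhibits viral replication by 50%. Pleconaril serves as reference.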

| Structure (SMILES) | EC50 [nM] |
| --- | --- |
| CNC(=O)c1cc(Oc2ccc(-c3noc(CC(C)C)n3)cc2)ccn1 | > 23400 |
| CNC(=O)c1cc(Oc2cccc(-c3noc(CC(C)C)n3)c2)ccn1 | > 19100 |
| CNC(=O)c1cc(Oc2ccc(-c3noc(COC)n3)cc2)ccn1 | 8300 |
| CNC(=O)c1cc(Oc2c(C)cc(-c3noc(C(C)C)n3)cc2C)ccn1 | 300 |
| CNC(=O)c1cc(Oc2ccc(-c3noc(C4CC4)n3)cc2)ccn1 | 520 |
| Cc1cc(-c2noc(C(C)C)n2)cc(C)c1Oc1ccnc(C(=O)N(C)C)c1 | > 1800 |
| CNC(=O)c1cc(Oc2cccc(-c3noc(C(C)C)n3)c2)ccn1 | 12800 |
| CNC(=O)c1cc(Oc2ccc(-c3noc(C(C)C)n3)cc2)ccn1 | 73 |
| CNC(=O)c1cc(Oc2ccc3c(C)c(-c4noc(C)n4)sc3c2)ccn1 | 650 |
| CNC(=O)c1cc(Oc2ccc(-c3noc(C(C)C)n3)cc2C)ccn1 | 73 |
| CNC(=O)c1cc(Oc2ccc(-c3noc(C(C)C)n3)c(C)c2)ccn1 | 66 |
| CNC(=O)c1cc(Oc2ccc3c(C)c(-c4noc(C(C)C)n4)sc3c2)ccn1 | 73 |

Tested on: not listed separately
Assay: Terminal half life in Sprague-Dawley rat at 10 mg/kg, po by LC/MS/MS analysis
Assay type: ADME, organism-based
Conditions: in vivo, read-out: beta t1/2 (converted)
How it was run: as §1

| Structure (SMILES) | half-life [h] |
| --- | --- |
| CNC(=O)c1cc(Oc2ccc(-c3noc(C(C)C)n3)c(C)c2)ccn1 | 3.2 |

Tested on: not listed separately
Assay: Antiviral activity against Human rhinovirus A71 infected in human H1HeLa cells assessed as inhibition of viral replication after 3 days by MTT assay
Assay type: functional, cell-based
Conditions: Rhinovirus A, H1-HeLa, 72 h
How it was run: as §3

| Structure (SMILES) | EC50 [nM] |
| --- | --- |
| CNC(=O)c1cc(Oc2ccc(-c3noc(CC(C)C)n3)cc2)ccn1 | 340 |
| CNC(=O)c1cc(Oc2cccc(-c3noc(CC(C)C)n3)c2)ccn1 | 370 |
| CNC(=O)c1cc(Oc2ccc(-c3noc(COC)n3)cc2)ccn1 | 1700 |
| CNC(=O)c1cc(Oc2c(C)cc(-c3noc(C(C)C)n3)cc2C)ccn1 | 11 |
| CNC(=O)c1cc(Oc2ccc(-c3noc(C4CC4)n3)cc2)ccn1 | 50 |
| Cc1cc(-c2noc(C(C)C)n2)cc(C)c1Oc1ccnc(C(=O)N(C)C)c1 | > 1800 |
| CNC(=O)c1cc(Oc2cccc(-c3noc(C(C)C)n3)c2)ccn1 | 150 |
| CNC(=O)c1cc(Oc2ccc(-c3noc(C(C)C)n3)cc2)ccn1 | 34 |
| CNC(=O)c1cc(Oc2ccc3c(C)c(-c4noc(C)n4)sc3c2)ccn1 | 61 |
| CNC(=O)c1cc(Oc2ccc(-c3noc(C(C)C)n3)cc2C)ccn1 | 2.5 |
| CNC(=O)c1cc(Oc2ccc(-c3noc(C(C)C)n3)c(C)c2)ccn1 | 3.7 |
| CNC(=O)c1cc(Oc2ccc3c(C)c(-c4noc(C(C)C)n4)sc3c2)ccn1 | 13 |

Tested on: not listed separately
Assay: Cytotoxicity against human H1HeLa cells assessed as reduction in cell viability after 3 days by MTT assay
Assay type: cell-based, H1-HeLa
Conditions: not given

| Structure (SMILES) | CC50 at 72 h [nM] |
| --- | --- |
| CNC(=O)c1cc(Oc2ccc(-c3noc(CC(C)C)n3)cc2)ccn1 | 23400 |
| CNC(=O)c1cc(Oc2cccc(-c3noc(CC(C)C)n3)c2)ccn1 | 19100 |
| CNC(=O)c1cc(Oc2ccc(-c3noc(COC)n3)cc2)ccn1 | 63400 |
| CNC(=O)c1cc(Oc2c(C)cc(-c3noc(C(C)C)n3)cc2C)ccn1 | 7400 |
| CNC(=O)c1cc(Oc2ccc(-c3noc(C4CC4)n3)cc2)ccn1 | 32300 |
| Cc1cc(-c2noc(C(C)C)n2)cc(C)c1Oc1ccnc(C(=O)N(C)C)c1 | 1800 |
| CNC(=O)c1cc(Oc2cccc(-c3noc(C(C)C)n3)c2)ccn1 | 54200 |
| CNC(=O)c1cc(Oc2ccc(-c3noc(C(C)C)n3)cc2)ccn1 | 16100 |
| CNC(=O)c1cc(Oc2ccc3c(C)c(-c4noc(C)n4)sc3c2)ccn1 | > 100000 |
| CNC(=O)c1cc(Oc2ccc(-c3noc(C(C)C)n3)cc2C)ccn1 | 8900 |
| CNC(=O)c1cc(Oc2ccc(-c3noc(C(C)C)n3)c(C)c2)ccn1 | 30500 |
| CNC(=O)c1cc(Oc2ccc3c(C)c(-c4noc(C(C)C)n4)sc3c2)ccn1 | 5500 |

Tested on: not listed separately
Assay: Cmax in Sprague-Dawley rat at 10 mg/kg, po by LC/MS/MS analysis
Assay type: ADME, organism-based
Parameters: dose 10 mg/kg, route oral
Conditions: in vivo
How it was run: as §1

| Structure (SMILES) | Cmax [ng/mL] |
| --- | --- |
| CNC(=O)c1cc(Oc2ccc(-c3noc(C(C)C)n3)c(C)c2)ccn1 | 3900 |

Tested on: not listed separately
Assay: Tmax in Sprague-Dawley rat at 10 mg/kg, po by LC/MS/MS analysis
Assay type: ADME, organism-based
Conditions: in vivo
How it was run: as §1

| Structure (SMILES) | Tmax [h] |
| --- | --- |
| CNC(=O)c1cc(Oc2ccc(-c3noc(C(C)C)n3)c(C)c2)ccn1 | 2.7 |

Tested on: not listed separately
Assay: AUCt in Sprague-Dawley rat at 5 mg/kg, iv by LC/MS/MS analysis
Assay type: ADME, organism-based
Conditions: in vivo
How it was run: as §1

| Structure (SMILES) | AUC(0-t) [ng·h/mL] |
| --- | --- |
| CNC(=O)c1cc(Oc2ccc(-c3noc(C(C)C)n3)c(C)c2)ccn1 | 31300 |

Tested on: rhinovirus A21
Assay: Antiviral activity against Human rhinovirus A21 infected in human H1HeLa cells assessed as inhibition of viral replication after 3 days by MTT assay
Assay type: functional, organism-based
Conditions: Rhinovirus A, H1-HeLa, 72 h
How it was run: as §3

| Structure (SMILES) | EC50 [nM] |
| --- | --- |
| CNC(=O)c1cc(Oc2ccc(-c3noc(CC(C)C)n3)cc2)ccn1 | 2200 |
| CNC(=O)c1cc(Oc2cccc(-c3noc(CC(C)C)n3)c2)ccn1 | 2700 |
| CNC(=O)c1cc(Oc2ccc(-c3noc(COC)n3)cc2)ccn1 | 2100 |
| CNC(=O)c1cc(Oc2c(C)cc(-c3noc(C(C)C)n3)cc2C)ccn1 | 69 |
| CNC(=O)c1cc(Oc2ccc(-c3noc(C4CC4)n3)cc2)ccn1 | 400 |
| Cc1cc(-c2noc(C(C)C)n2)cc(C)c1Oc1ccnc(C(=O)N(C)C)c1 | > 1800 |
| CNC(=O)c1cc(Oc2cccc(-c3noc(C(C)C)n3)c2)ccn1 | 2100 |
| CNC(=O)c1cc(Oc2ccc(-c3noc(C(C)C)n3)cc2)ccn1 | 380 |
| CNC(=O)c1cc(Oc2ccc3c(C)c(-c4noc(C)n4)sc3c2)ccn1 | 59 |
| CNC(=O)c1cc(Oc2ccc(-c3noc(C(C)C)n3)cc2C)ccn1 | 29 |
| CNC(=O)c1cc(Oc2ccc(-c3noc(C(C)C)n3)c(C)c2)ccn1 | 22 |
| CNC(=O)c1cc(Oc2ccc3c(C)c(-c4noc(C(C)C)n4)sc3c2)ccn1 | 300 |

Tested on: not listed separately
Assay: AUCt in Sprague-Dawley rat at 10 mg/kg, po by LC/MS/MS analysis
Assay type: ADME, organism-based
Conditions: in vivo
How it was run: as §1

| Structure (SMILES) | AUC(0-t) [ng·h/mL] |
| --- | --- |
| CNC(=O)c1cc(Oc2ccc(-c3noc(C(C)C)n3)c(C)c2)ccn1 | 17400 |

Tested on: not listed separately
Assay: Metabolic stability in human liver microsomes assessed as parent compound remaining at 1 uM after 30 mins in presence of NADPH by LC/MS/MS analysis
Assay type: ADME, microsome
Conditions: read-out: Stability
How it was run: as §2

| Structure (SMILES) | remaining at 0.5 h, 1 µM [%] |
| --- | --- |
| CNC(=O)c1cc(Oc2ccc3c(C)c(C(=O)OC(C)C)sc3c2)ccn1 | 42.7 |
| CNC(=O)c1cc(Oc2c(C)cc(-c3noc(C(C)C)n3)cc2C)ccn1 | 61.1 |
| CNC(=O)c1cc(Oc2ccc(-c3noc(C(C)C)n3)cc2C)ccn1 | 9.9 |
| CNC(=O)c1cc(Oc2ccc(-c3noc(C(C)C)n3)c(C)c2)ccn1 | 40.7 |
| CNC(=O)c1cc(Oc2ccc3c(C)c(-c4noc(C(C)C)n4)sc3c2)ccn1 | 69.8 |
| O=C1CC2(CCCC2)CC(=O)N1CCCCN1CCN(c2ncccn2)CC1 [BUSPIRONE] | 3.5 |

Tested on: not listed separately
Assay: AUC (infinity) in Sprague-Dawley rat at 10 mg/kg, po by LC/MS/MS analysis
Assay type: ADME, organism-based
Parameters: dose 10 mg/kg, time infinity, route oral
Conditions: in vivo
How it was run: as §1

| Structure (SMILES) | AUC(0-inf) [ng·h/mL] |
| --- | --- |
| CNC(=O)c1cc(Oc2ccc(-c3noc(C(C)C)n3)c(C)c2)ccn1 | 17400 |

Tested on: not listed separately
Assay: AUC (infinity) in Sprague-Dawley rat at 5 mg/kg, iv by LC/MS/MS analysis
Assay type: ADME, organism-based
Parameters: dose 5 mg/kg, route intravenous, time infinity
Conditions: in vivo
How it was run: as §1

| Structure (SMILES) | AUC(0-inf) [ng·h/mL] |
| --- | --- |
| CNC(=O)c1cc(Oc2ccc(-c3noc(C(C)C)n3)c(C)c2)ccn1 | 31800 |

Tested on: not listed separately
Assay: Terminal half life in Sprague-Dawley rat at 5 mg/kg, iv by LC/MS/MS analysis
Assay type: ADME, organism-based
Conditions: in vivo, read-out: beta t1/2 (converted)
How it was run: as §1

| Structure (SMILES) | half-life [h] |
| --- | --- |
| CNC(=O)c1cc(Oc2ccc(-c3noc(C(C)C)n3)c(C)c2)ccn1 | 4.6 |

Tested on: not listed separately
Assay: Oral bioavailability in Sprague-Dawley rat at 10 mg/kg by LC/MS/MS analysis
Assay type: ADME, organism-based
Conditions: in vivo
How it was run: as §1

| Structure (SMILES) | bioavailability [%] |
| --- | --- |
| CNC(=O)c1cc(Oc2ccc(-c3noc(C(C)C)n3)c(C)c2)ccn1 | 27.8 |

Tested on: not listed separately
Assay: Volume of distribution at steady state in Sprague-Dawley rat at 5 mg/kg, iv by LC/MS/MS analysis
Assay type: ADME, organism-based
Conditions: in vivo, read-out: Vdss
How it was run: as §1

| Structure (SMILES) | Vd [L/kg] |
| --- | --- |
| CNC(=O)c1cc(Oc2ccc(-c3noc(C(C)C)n3)c(C)c2)ccn1 | 0.611 |
